From the RNAGym collection of RNA variant scans (doi:10.1126/science.aae0568)
This sample holds only a part of the variants without activity.

B1: tRNA (parent)
chain: GUUCCGUUGGCGUAAUGGUAACGCGUCUCCCUCCUAAGGAGAAGACUGCGGGUUCGAGUCCCGUACGGAACG

Variants of: B1
Experiment: yeast fitness relative to wild type (ratio to wild type); higher = fitter; tRNA-Arg(CCU), competitive growth, 37 C, YPD
In short: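 Variants of the tRNA-Arg(CCU) gene were chemically synthesised with a 3% per-site mutation rate across 69 sites and placed at the native genomic locus in Saccharomyces cerevisiae. Six parallel replicates of the pooled strains were competed in YPD at 37°C for 24 hours, and gene amplicons from the start and end populations were read by 100-nucleotide paired-end sequencing. Darwinian fitness relative to wild type was derived from changes in genotype frequencies. Genotypes required ≥ 100 starting reads, and estimates < 0.5 were set to 0.5.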

Point of comparison: GUCCCGUUGGCAUAAUGGUAACGCGUCUCCCUCCUAAGGAGAAGACUCCGGGUUCGAGUCCCGUACGGAACG [U3C G12A G48C], yeast fitness 0.558. Against it:
- GUUCCGUUGGCGUAAUGGUUACGCGUCUCUGUCCUAAGGAGAGAACAGGGGGUUCGAGUCCCGUACGGAACG [A20U C30U C31G A43G G44A U47A C49G] — higher, 0.595
- GUUACGUUGGCGUAAUGGUAAUGAGUCUACCUCCUCAGGAGAAGACUGCGGGUUCGAGUCCCGUACGGAACG [C4A C22U C24A C29A A36C] — lower, 0.518
- GUUCCGUUGGCGUCAUGGUAACGCGUCUCCCUCCUAAGGAGAAGACUGCAGGUUGGAGUCCAGUACGGAACG [A14C G50A C55G C62A] — higher, 0.692
- GUUCCGUUGGCGUAAUGGUAGCGCGUCUCCUUCCUAAGGAGAAGACUGUGGGUUCGAGUCCCGUACGGAACG [A21G C31U C49U] — higher, 0.97
- GUUCCGUUGGCGUAAUGGUAACGCGUCUCCCUCCUAAGAAGAAGACUGCGAGAUCGAGUCCCCUACGGAACG [G39A G51A U53A G63C] — lower, ≤ 0.5
- GUUCCCUUGGCGUAAUGGUAACGCGUCUCCCUCCUAAGGCGAAGCCUGCGGGUUCGAGUCCCGUACGGAACG [G6C A40C A45C] — lower, ≤ 0.5
- GUUCCGUUGCCGUAAUGGUAAAGGGUCUCCCUCCUAAGGAGAAGACUGCGGGAUCGAGUCCUGUACGGAACG [G10C C22A C24G U53A C62U] — lower, ≤ 0.5
- GUUCCGUUGGCGUCAUGGUAACGCGUCUACCUCCUAAGGAGAAGACUGCAGGUUCGAGUCCCGUACGCACCG [A14C C29A G50A G68C A70C] — lower, ≤ 0.5
- GUUCCGUUGGCGUAAUGGUAACGCGUCUCCCUCCUAAGGAGAAGACUGCGGGUUGGUGUCCCGUACGGAACG [C55G A57U] — higher, 0.633
- GUUCCGUUGGCGUAGUGGUAACGCGUCUCCCUCCGAAGGAGAGGACUGCGGGUUCGAGUCCCGUAUGGAACG [A15G U35G A43G C66U] — lower, ≤ 0.5
- GUUCCGUUGGCGUAAUGGUAACGCGUCUCCCUCCGAAGGAGAAGACUGCGGGUUCGAGUCCCGUCCGGAACG [U35G A65C] — higher, 0.639
- GUUCCGUUGGUGUAAUGGUAACGCGUCUCCGUCCUAAGGAGAAGAGUGCGGAUUCGAGUCCCGUAUGGAACG [C11U C31G C46G G52A C66U] — lower, ≤ 0.5
- GUUCCGUUGGCGUAAUGGUAACGCGUCUCUCUCCUAAGGAGAAGACUGCGGGUUCGAGUCCAGUACGGAACG [C30U C62A] — higher, 0.798
- GUUCCGUUGGCGUAAUGGUAACUCGUCUCCCUCCUAAGGAGAAGACUGCGGGUUCGUGUCCCGUACGGAACG [G23U A57U] — higher, 0.614
- GUUCCGUUGGCGUUAUGGUAACGCGUCUCCCUCCUAAGGAGGAGACUGCGGGUUCGAGUCCCGUACGGAACG [A14U A42G] — lower, 0.529
- GUUCCGUUGGCGUAAAGGUAACGCGUCUCCCUCUUAAGGAGAAGACUGCGGGUUCGAGUCCCGUACGGAUCG [U16A C34U A70U] — lower, ≤ 0.5
- GUUCCGUUGGCGUAAUGGUAACGCGUCGCCCUCCUAAGGAGAAGACUGCGUGUUCGAGUCCCGAAUGGCACG [U28G G51U U64A C66U A69C] — lower, ≤ 0.5
- GUUCCGUUGGCGUAAUGGUAACGCGCCUCCCUCCUAACGAGAAGACUGCGGGUUCGAGUCCCGUACGGAACG [U26C G38C] — higher, 0.717
- GUUCCGUUGGCGUAAUGGUAACACGUCUCCCUGCUAAGGAGAAGACAGCGGGUUCGAGUCCCGUACGAAACG [G23A C33G U47A G68A] — lower, 0.539
- GUUCCAUUGGCGUAAUGGUAACCCGUCUCCCUCCUAAGGAGAAGACUGCGGGUUCGAGUACCGUACGGAACG [G6A G23C C60A] — higher, 0.573
- GUCCCGUUGGCGUUAUGGUAACGCGUCUCCCUCCUAAGGGGAAGACUGCGGGUUCGAGUCGCGUACGGAACG [U3C A14U A40G C61G] — higher, 0.567
- GUUCCGUUGACGUAAUGGUAACGCGUCUACCUCCUAAGGAGUAGACUGCGGGUUCGAGUCCCGCACGGAACG [G10A C29A A42U U64C] — lower, 0.529
- GUUCCGUUGGCGUAAUAGUGACGCGUGUCCCUCCUCAGGAGAAGACUGCGGGUUCGAGUCCCGUUCGGAACG [G17A A20G C27G A36C A65U] — lower, ≤ 0.5
- GAUCCGUUGGCGUUAUGGUAGCGCGUCUCCCUCCUAAGGAGAAGAGUGCGGGUUCGUGUCCCGUACGGCACG [U2A A14U A21G C46G A57U A69C] — lower, ≤ 0.5
- GUUCCGUUGGCGUUAUGGAAACGCGUCUCCCUCCUCAGGAGAAGACUGCGGGUUCGAGUCCCGUACGGAACG [A14U U19A A36C] — lower, ≤ 0.5
- GUUCCGUUGGCGUACUGGUAACGCGUCACCCUCGUAAGGAGAUGACUGCGGGUUCGAGUCCCUCACGGAACG [A15C U28A C34G A43U G63U U64C] — lower, ≤ 0.5
- GUUGCGUUGGCGUAAUGGUAACGCGUCUCACUCUUAGGGAGAAGACUGCGGGUUCGAGUCCCGUACGGAACG [C4G C30A C34U A37G] — lower, ≤ 0.5
- GUUCCGUUGGCGUAAUGGUAACACGUUUCCCUCCUAAGGAGAAGACUGCGGGUUCGAGUGCCGUACAGAACG [G23A C27U C60G G67A] — lower, 0.549
- GUUCCGUUGGUGUAAUGGUCAGGCGUCUCCCUCCUAAGGAGAAGACUGCGGGUUCGAGUCCCGUACGGAACG [C11U A20C C22G] — higher, 0.576
- GUUCCGUUGGUGUAAUGGUAACGCGUCUCCCUCCUAAGGAGCAGACUGCGGGUUCGAGUCCCGUACGGAACG [C11U A42C] — higher, 0.91
- GUUCCGUUGGCGUAAUGGUAACGCGUCUCCCUCCUAAAGAGAAGACUGCGGGUCCGAGUCCCGUUCGGAACG [G38A U54C A65U] — higher, 0.581
- GUUCCAUUGGCGUAAUGGUAACGCGUUUCCCUCCUAAGGAGAAGACUGCGGGUUCGUGUCCCGUACGGAACG [G6A C27U A57U] — lower, 0.544
- GUUCCGUUGGCGUCACGGUAGCGCGUCUACCUCUUAAGGAGAAGACUGCGGGUUCGAGUCCCGUACGGUACG [A14C U16C A21G C29A C34U A69U] — lower, ≤ 0.5
- GUUCCCUUGGCGUAAUGGUAACGCGUCUCCCUCCUAAGGAGAAGACUGCCGGUUCGAGUCCGGUAUGGAACG [G6C G50C C62G C66U] — higher, 0.673
- GUUCCGUUGGCGUAAUGGUAGCGCGUUUCCCUCCUAAGGAGAAGACUGCGGGUUCGAGUCCCGUACGGAACG [A21G C27U] — higher, 1.03
- GUUCCGUUGGCCUAAUGGUAACGCGUCUCCCUCCUAAGGAGAAGAUUGGGGGUUCGAGUCCCGUACGGAUCG [G12C C46U C49G A70U] — lower, 0.526
- GUUCCGUUGGGGUAAUGGUAACGCGUCUCCCUCCUAACGAGAAGACUGCGGGUUUGAGUCGCGUACGGAACG [C11G G38C C55U C61G] — lower, ≤ 0.5
